Compounds with a hit are over-represented: about 1.8% of the library has one in this group of screens.
MC4R ag barr: MC4R agonists recruiting beta-arrestin, primary screen, cell-based, luminescence, agonist arm of biased-ligand search; Melanocortin receptor 4 (Homo sapiens), P32245; U2OS MC4R beta-arrestin complementation; percent of melanotan II response, DMSO zero; activation, % at 8.9 µM; 360,000 tested, 0.98% active; AID 540308, 2011;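 active = activation above a per-plate cutoff, the mean activation of sample wells on that plate plus 3 SD, cut at about 8% in these data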
Target sequence (P32245 whole entry, looked up): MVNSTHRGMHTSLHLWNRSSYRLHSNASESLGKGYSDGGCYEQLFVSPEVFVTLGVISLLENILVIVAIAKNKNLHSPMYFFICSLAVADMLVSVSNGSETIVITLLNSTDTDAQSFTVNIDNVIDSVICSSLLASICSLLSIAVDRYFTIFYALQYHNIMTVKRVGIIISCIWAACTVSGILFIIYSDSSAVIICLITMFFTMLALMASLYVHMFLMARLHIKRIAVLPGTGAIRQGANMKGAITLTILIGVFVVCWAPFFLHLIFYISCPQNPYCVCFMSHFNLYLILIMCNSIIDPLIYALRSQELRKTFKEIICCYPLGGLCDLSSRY
TLR9-MyD88 block: inhibitors of TLR9-MyD88 association in cells, primary screen, cell-based, CHO, BLA complementation, fluorescence; AID 504734, 2011; inhibition, % at 4.98 µM; Toll-like receptor 9 (Homo sapiens) + Myeloid differentiation primary response protein …; 340,000 tested, 0.21% active; CCF4 FRET ratio;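 active = inhibition above the mean over all tested compounds plus 3 SD, cut at about 21% in these data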;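 note: 0% = DMSO only wells and 100% = clavulanate BLA inhibitor control wells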
NOD2-RIPK2 inh: NOD2-RIPK2 binding disruptors in cells, primary screen, fluorescence, CHO cells, BLA complementation | AID 624267, 2012 | Receptor-interacting serine/threonine-protein kinase 2 (Homo sapiens), O43353 | CCF4 ratio | 360,000 tested, 0.38% active | inhibition, % at 4.98 µM; in the data active = inhibition above about 21%;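 note: 0% = vehicle only and 100% = reference blocker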
TLR4-MyD88 BLA: inhibitors of TLR4-MyD88 association in cells, primary screen, cell-based, HeLa CL3-4, BLA complementation, FRET ratio; AID 861, 2007; inhibition, % at 8.4 µM; Toll-like receptor 4 (Homo sapiens) + Myeloid differentiation primary response protein …; HeLa CL3-4 TLR4/MyD88 BLA complementation; 200,000 tested, 0.18% active; in the data active = inhibition above about 25%;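 note: 0% = vehicle and 100% = reference inhibitor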
MC4R antagonist: MC4R antagonists of cAMP signaling, primary screen, cell-based, TR-FRET, antagonist arm of biased-ligand search | MC4R-expressing cells, MTII-stimulated cAMP, LANCE TR-FRET | inhibition, % at 6.5 µM | AID 540295, 2011 | 360,000 tested, 0.48% active;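 active = inhibition above its plate's cutoff, the mean of tested wells on that plate plus 3 SD, cut at about 29% in these data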;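 note: 0% = Melanotan II alone and 100% = Melanotan II plus saturating MCL0020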
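System – human MC4R-expressing U2OS cells · Also added – Melanotan II · Dosing – one concentration, 6.5 µM nominal · Timing – 30-min compound, 1-h challenge, 1-h detection, room temperature · Measured by – Eu-cAMP/anti-cAMP TR-FRET, emission 671 nm · Replicates – singlicate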
NOD2-RIPK2 conf: NOD2-RIPK2 binding disruptors, retest, confirmation, fluorescence, CHO cells, BLA complementation, triplicate. inhibition, % at 4.98 µM. shares compounds with NOD2-RIPK2 inh. CCF4 FRET. 1,200 tested, 70% active. AID 624370, 2012;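 active = mean inhibition across replicates above a set limit taken from the earlier primary screen, cut at about 21% in these data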;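 note: 0% = DMSO-only wells and the high end = clavulanate BLA-blocked wells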
BLA counter: NOD2-RIPK2 counterscreen BLA reporter activity | shares compounds with NOD2-RIPK2 inh | CHO BLA reporter, CCF4 FRET ratio | inhibition, % at 4.98 µM | 1,200 tested, 57% active | AID 624371;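 active = mean inhibition above the low-control mean inhibition plus three low-control SD, cut at about 11% in these data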;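 note: 0% = DMSO only wells and 100% = clavulanate high control wells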
An asterisk follows results filed as active; . = not tested or not shown.

SMILES | MC4R ag barr | TLR9-MyD88 block | NOD2-RIPK2 inh | TLR4-MyD88 BLA | MC4R antagonist | NOD2-RIPK2 conf | BLA counter
Cc1ccc2nc3c(cc(C#N)c(=N)n3Cc3cccnc3)c(=O)n2c1 | . | . | . | 11 | . | . | .
CCCCN1CC(=O)N2[C@@H]3c4cc(OC)ccc4OC[C@@H]3[C@H](C(=O)OCC)[C@]2(C)C1=O | 1 | -16 | -8 | . | 9 | . | .
CSc1ccc(Cl)c(C(=O)OCC(=O)N(C)CCC#N)c1 | -3 | 0 | -21 | -13 | -4 | . | .
CC(=O)Nc1ccc(Sc2ccc([N+](=O)[O-])o2)cc1 | -2 | 7 | 29* | . | 26 | 47* | 16*
O=C(CSc1nc2ncc(Br)cc2[nH]1)c1ccc([N+](=O)[O-])cc1 | 4 | -6 | 22* | 4 | 2 | 13 | -5
COc1cc(/C=C2/C(=N)N3C(=NC2=O)SN=C3S(C)(=O)=O)ccc1OS(=O)(=O)c1ccc(C)cc1 | -3 | 9 | 23* | . | 12 | -2 | -9
O=C(NCc1cccnc1)/C(=C\c1ccc(-c2ccc(Cl)c(Cl)c2)o1)S(=O)(=O)c1ccccc1 | 0 | 9 | 41* | 15 | 27 | 42* | -1
O=C(Oc1ccc(C(=S)N2CCOCC2)cc1)c1ccc([N+](=O)[O-])cc1[N+](=O)[O-] | -3 | -13 | -4 | . | 0 | . | .
Cc1cc(C(=O)CSc2nnnn2C)c(C)n1CCc1ccc(Cl)cc1 | 1 | -9 | 9 | 1 | 6 | . | .
COc1ccc(OC)c(/C=C/C(=O)OCC(=O)N2C(C)CCCC2C)c1 (centres undefined) | -1 | 1 | 21* | . | -2 | 5 | 0
C#CCn1cc(C=C2C(=O)c3ccccc3C2=O)c2ccccc21 | 0 | -4 | -5 | -9 | 5 | . | .
CC(C)N1CCC2(CC1)N=C(c1ccc3c(c1)OCO3)CC(c1cc(Cl)ccc1O)N2 (centres undefined) | -2 | 15 | 21* | 10 | 7 | 10 | 2
Cc1cc(NC(=O)CSCC(=O)Nc2ccc(C)c(C)c2)no1 | 0 | -1 | 8 | . | 3 | . | .
CCOc1ccc(S(=O)(=O)Nc2ccc(C(=O)NCC(c3ccco3)N(C)C)cc2)cc1 (centres undefined) | 0 | -2 | 25* | . | -2 | 5 | 0
CCCS(=O)(=O)NC(=O)C1(C)CCCN(C(=O)c2c(F)ccc(C)c2F)C1 (centres undefined) | -1 | . | -15 | . | -6 | . | .
COc1ccc(/C(N)=N/OC(=O)CC2CCCCC2)cc1 | 3 | -7 | -7 | . | 13 | . | .
CC(C)(C)n1ncc2c(=O)n(CC(=O)N3CCCC3)cnc21 | 0 | 5 | -10 | 1 | 6 | . | .
O=Nc1c(O)[nH]c2ccc(Cl)c(Cl)c12 | -1 | 17 | 28* | . | -6 | 26* | 15*
N#CC(=C1C=CC(=NO)C(Cl)=C1)c1ccccc1 | . | . | 32* | . | . | 39* | 14*
NS(=O)(=O)c1ccc(N/C=C\C(=O)c2ccc3ccccc3c2)cc1 | 0 | 1 | 24* | 2 | 7 | 4 | 12*
NC(=O)c1c(NC(=O)Cn2cc([N+](=O)[O-])cn2)sc2c1CCCC2 | -2 | -3 | -5 | 1 | 7 | . | .

Bioassay records from PubChem BioAssay.
